Bioassay records as filed in PubChem.
OXTR potentiator = human OXTR potentiation; 0.061% of 320,000 active; P30559; AID 2445; CHO-OTR cells, Fluo-8 calcium fluorescence, potentiator mode; 0% = oxytocin EC15, 100% = EC100; activation, % at 3 µM;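 active = activation above that plate's cutoff, the mean activation of tested compounds plus 3 SD, cut at about 6.6% in these data, passing the limit was not always enough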;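 note: 100% uses oxytocin at 75 nM as the full agonist control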
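Assay system: CHO cell line stably expressing human OTR. Reagent: EC15 oxytocin agonist. Dosing: single dose, 3.0 µM nominal final compound concentration. Timing: compound 6 min at room temperature before oxytocin, 100 s read. Signal: kinetic Fluo-8 calcium fluorescence. Controls: oxytocin EC15 low and EC100 high.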
V1R ag counter = counter-screen for oxytocin receptor agonists: human V1a receptor agonists; P37288; CHO-V1R cells, Fluo-8 calcium fluorescence, agonist mode; 0% DMSO, 100% 3 nM vasopressin; activation, % at 3 µM; 0.25% of 320,000 active;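 active = activation above the mean activation of all tested compounds plus 3 SD, per screening run, cut at about 20% in these data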;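 note: signal is peak over basal fluorescence ratio across a 100 second FLIPR read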
Target sequence (P37288 whole entry, looked up): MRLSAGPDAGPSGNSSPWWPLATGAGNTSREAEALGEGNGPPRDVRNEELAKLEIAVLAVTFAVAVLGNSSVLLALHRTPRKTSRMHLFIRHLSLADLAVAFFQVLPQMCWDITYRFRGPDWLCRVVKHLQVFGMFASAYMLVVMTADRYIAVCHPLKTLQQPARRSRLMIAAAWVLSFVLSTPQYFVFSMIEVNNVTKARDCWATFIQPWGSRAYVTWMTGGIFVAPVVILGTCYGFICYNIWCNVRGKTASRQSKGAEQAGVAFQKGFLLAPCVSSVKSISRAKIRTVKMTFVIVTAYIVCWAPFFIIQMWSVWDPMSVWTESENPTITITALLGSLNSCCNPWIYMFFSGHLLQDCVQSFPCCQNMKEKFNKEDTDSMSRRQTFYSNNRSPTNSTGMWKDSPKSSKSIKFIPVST
TAAR1 ag = human TAAR1 agonism | AID 624467 | Q96RJ0 | activation, % at 3 µM | 0.99% of 360,000 active | CHO RD-HGA16 TAAR1, Fluo-8 calcium fluorescence; vehicle wells 0%, saturating PEA agonist 100%;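 active = activation above the mean activation of all test compounds in the run plus 3 SD, cut at about 38% in these data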
Target sequence (Q96RJ0 whole entry, looked up): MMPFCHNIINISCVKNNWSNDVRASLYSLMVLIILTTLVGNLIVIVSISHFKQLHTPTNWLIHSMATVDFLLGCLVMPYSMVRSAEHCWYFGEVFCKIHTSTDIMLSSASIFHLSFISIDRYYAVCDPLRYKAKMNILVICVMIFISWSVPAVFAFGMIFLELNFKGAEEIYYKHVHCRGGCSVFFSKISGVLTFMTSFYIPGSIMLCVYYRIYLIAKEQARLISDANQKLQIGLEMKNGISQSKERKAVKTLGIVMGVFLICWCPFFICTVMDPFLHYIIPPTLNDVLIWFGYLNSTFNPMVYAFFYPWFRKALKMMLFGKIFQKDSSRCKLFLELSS
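Test system: RD-HGA16 (CHO) cells co-expressing Gα16 and hTAAR1 | Doses: Single dose, 3 µM | Schedule: 17-24 h seeding, 75 min 37 °C dye, 30 min RT | Evaluation: % activation from peak over basal fluorescence ratio, DMSO-to-PEA scaled | Technique: Kinetic Fluo-8 calcium fluorescence | Benchmarks: Low control DMSO, high control PEA (EC100)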
TAAR1 antag = antagonists of human TAAR1; 1.5% of 360,000 active; inhibition, % at 3 µM; CHO RD-HGA16 TAAR1, Fluo-8 calcium fluorescence, antagonist; AID 624466; Q96RJ0;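 active = inhibition above a per-plate cutoff, the mean inhibition of test compounds on that plate plus 3 SD, cut at about 49% in these data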;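 note: 0% = DMSO plus EC80 beta-PEA response and 100% = DMSO alone without agonist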
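System: RD-HGA16 CHO cells with stable hTAAR1 and Gα16 | Probe or stimulus: EC80 β-phenethylamine stimulus | Dosing: 3 µM, single point | Times: Dye loading 75 min at 37 °C, then 30 min room temperature | Measured by: Fluo-8 calcium-sensitive fluorescence | Read-out basis: % inhibition of agonist calcium response | Replicates: n of 1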
OXTR ag = human OXTR agonism; activation, % at 3 µM; 0.32% of 320,000 active; CHO-OTR cells, Fluo-8 calcium fluorescence; normalized: DMSO 0%, oxytocin 100%; P30559;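 active = activation above the mean of all tested compounds plus 3 SD, cutoff set per screening run, cut at about 20% in these data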;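 note: peak over basal fluorescence ratio from a 100 s FLIPR kinetic read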
TAAR1 ag conf = confirmation of human TAAR1 agonists; shares compounds with TAAR1 ag; CHO RD-HGA16 TAAR1, Fluo-8 calcium fluorescence; scaled: DMSO 0%, maximal phenethylamine 100%; activation, % at 3 µM; 82% of 2,400 active; AID 651783;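 active = activation above a cutoff set at the run's mean compound activation plus 3 SD, cut at about 39% in these data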
Ga16 ag counter = nonselective agonism, TAAR1 counter-screen; activation, % at 3 µM; AID 651787; shares compounds with TAAR1 ag; 50% of 2,400 active; CHO-Ga16 parental, Fluo-8 calcium fluorescence; normalized to maximal ATP response, DMSO zero;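 active = activation above the run cutoff, the mean activation over all tested wells plus 3 SD, cut at about 12% in these data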;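 note: 0% = DMSO wells and 100% = maximal ATP response on the peak over basal ratio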
TAAR1 desensitize = human TAAR1 agonist that also desensitizes the receptor; CHO RD-HGA16 hTAAR1, Fluo-8 calcium, beta-PEA response inhibition; 46% of 2,400 active; AID 651951; inhibition, % at 3 µM; shares compounds with TAAR1 ag;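 active = inhibition above the run cutoff, the mean inhibition of all test compounds plus 3 SD, cut at about 49% in these data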;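 note: beta-PEA stimulus applied at its EC80; loss of beta-PEA calcium signal after compound pretreatment read as receptor desensitization; 0% = DMSO with beta-PEA at EC80 and 100% = DMSO alone without agonist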
Ga16 nonsel ant = nonselective Ga16 antagonism, counter-screen | 39% of 2,400 active | CHO-Ga16 ATP-induced calcium, Fluo-8 fluorescence | inhibition, % at 3 µM | AID 651952 | shares compounds with TAAR1 ag;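 active = inhibition above the plate's mean compound inhibition plus 3 SD, computed per plate, cut at about 22% in these data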;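 note: 0% = EC80 ATP with DMSO and 100% = DMSO wells without ATP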
The depositor's hits bear a star; . = no result given. Shown are actives, neighbours in structure and some others; about 2.3% of the full set was active somewhere.

SMILES | OXTR potentiator | V1R ag counter | TAAR1 ag | TAAR1 antag | OXTR ag | TAAR1 ag conf | Ga16 ag counter | TAAR1 desensitize | Ga16 nonsel ant
COC(=O)c1cc(NC(=O)CSC2=NCCS2)cc(C(=O)OC)c1 | -9 | 0 | 2 | -17 | -1 | . | . | . | .
CC1(c2ccc([N+](=O)[O-])cc2)NC(=O)N(CC(=O)c2ccc3c(c2)OCO3)C1=O (stereo unspecified) | -20 | 23* | 90* | 47 | 34* | 117* | 70* | 76* | 37*
CC(C)c1ccc(S(=O)(=O)N2CCN(C(=O)CCc3nc4ccccc4c(=O)[nH]3)CC2)cc1 | . | . | 5 | 6 | . | . | . | . | .
O=C(NCCCN1CCOCC1)c1ccccc1N1C(=O)[C@@H]2Cc3c([nH]c4ccccc34)C(c3ccccc3)N2C1=O (stereo partly specified) | . | . | 3 | -5 | . | . | . | . | .
CSc1ncnc2c1ncn2CCCNCCc1ccccn1 | . | . | 69* | -4 | . | 82* | 4 | 19 | 4
C[C@H]([C@H](O)c1ccccc1)N(C)C(=O)CN | -3 | 0 | 6 | 3 | 0 | . | . | . | .
Cc1cccc(C(=O)NC2CC3CCCC(C2)N3Cc2ccccc2)c1 (stereo unspecified) | 0 | 1 | -1 | -7 | 1 | . | . | . | .
Oc1cccc2ccc(Nc3ccccn3)nc12 | -11 | -1 | 48* | 3 | 3 | 58* | 2 | -5 | -4
CCCOc1ccc(C(=O)NNC(=S)NC(=O)c2ccco2)cc1 | -21 | 98* | 156* | 105* | 95* | 147* | 119* | 104* | 72*
COc1ccc(C(C#N)c2nc3ccccc3nc2Cl)cc1 (stereo unspecified) | . | . | 1 | -3 | . | . | . | . | .
Cc1cccc(OCCCN2CCC(C(O)(c3ccccc3)c3ccccc3)CC2)c1 | . | . | 41* | 38 | . | 32 | 16* | 27 | 30*
CC(C)(C)NS(=O)(=O)c1ccc(CCC(=O)NCc2ccccn2)cc1 | -14 | 0 | 2 | 3 | 0 | . | . | . | .
COc1ccc(CNCc2ccc(OC)c3ccccc23)cc1 | 2 | 0 | 9 | -5 | 3 | . | . | . | .
Cc1cc(C)nc(/N=C(\N)Nc2ccc(F)c([N+](=O)[O-])c2)n1 | -18 | 8 | 68* | 71* | 12 | 63* | 38* | 70* | 39*
CCOC(=O)c1sc(NC(=O)c2cc(-c3ccccc3C)nc3ccccc23)c(C#N)c1C | -16 | 10 | 15 | -5 | 13 | . | . | . | .
COc1ccc(OC)c(NC(=O)C(=O)NCCC2=CCCCC2)c1 | -7 | -1 | -1 | 14 | -2 | . | . | . | .
Cc1nc2c(C)cccn2c1/C(O)=C1\C(=O)C(=O)N(CCN(C)C)C1c1ccccc1 (stereo unspecified) | -9 | 4 | 3 | -17 | 1 | . | . | . | .
N#CC1=C(N)SC(N)=C(C#N)C1c1ccoc1 | -8 | 5 | . | . | 5 | . | . | . | .
Cc1cccc(NC(=O)Nc2ccncc2)c1 | -7 | 3 | 53* | 15 | 3 | 77* | 3 | 36 | -1
CC(=O)c1ccc(S(=O)(=O)N(C)CC(=O)Nc2ccc(C)cc2)cc1 | 3 | 0 | 2 | -2 | 2 | . | . | . | .
COc1ncnc2c1ncn2CCCNCC(C)c1ccccc1 (stereo unspecified) | . | . | 65* | 47 | . | 81* | 0 | 50* | 4
Cc1ccc(-c2c(C(=O)N/N=C/c3ccsc3)nnn2-c2nonc2N)cc1 | -20 | 36* | 133* | 50* | 39* | 125* | 90* | 72* | 34*
COc1ccc(-c2coc3c(C(=O)Nc4ccc(OC)nc4)cccc23)c(C)c1 | . | . | 1 | 28 | . | . | . | . | .
CC1CCN(C(=O)c2ccc3c(c2NCCO)C(=O)c2ccccc2C3=O)CC1 | -12 | 0 | 48* | 21 | 4 | 15 | 10 | 30 | 25*
COc1cccc(Nc2nc(C(N)Cc3ccc(C(F)(F)F)cc3)cs2)n1 (stereo unspecified) | . | . | 60* | 28 | . | 52* | 38* | 54* | 59*
SMILES | OXTR potentiator | V1R ag counter | TAAR1 ag | TAAR1 antag | OXTR ag | TAAR1 ag conf | Ga16 ag counter | TAAR1 desensitize | Ga16 nonsel ant
Cc1ccc(-n2nc3c(=O)n(CCCC(=O)NCCc4ccccc4)nc(C)c3c2C)cc1 | -9 | -1 | 41* | -23 | -2 | 36 | 5 | -1 | 8
N#Cc1cc(C(=O)c2ccccc2O)cn(-c2nccs2)c1=O | -12 | 55* | 126* | 71* | 90* | 90* | 84* | 65* | 59*
C/C=C/c1ccc(OCC(O)CNCCc2ccc(OC)cc2)c(OC)c1 (stereo unspecified) | -18 | 5 | 63* | 12 | 8 | 96* | 29* | 46 | 11
CCCSc1nc(=S)n(Cc2ccccc2)c(C)c1C(C)=O | -13 | -1 | -2 | -13 | -2 | . | . | . | .
CCOc1cc(C(=S)N2CCOCC2)ccc1OC(=O)c1ccccc1 | -3 | 4 | 0 | 0 | -2 | . | . | . | .
O=C(c1ccccc1)c1ccc(OCC(O)CNCc2cccc(Cl)c2)cc1 (stereo unspecified) | . | . | 58* | 7 | . | 95* | 43* | 60* | 40*
COc1cc(CNC(=O)OC2CC3CC2[C@H]2CCCCN2C3=O)cc(OC)c1 (stereo partly specified) | . | . | 1 | -20 | . | . | . | . | .
Nc1nc(CN2CCc3ccccc3C2)nc(Nc2ccccc2)n1 | 4 | 2 | 59* | 19 | -1 | 85* | 1 | 47 | 10
Cc1nn(C)cc1C=NCCOCc1ccccc1 | -10 | 0 | 44* | 7 | -1 | 66* | 3 | 12 | -5
Fc1cccc(CCN2CCNC[C@H]2Cc2cccc3ccccc23)c1 | -14 | 3 | 68* | 21 | 6 | 80* | 16* | 46 | 27*
N#C/C(=C/C=C/c1ccccc1)C(=O)Nc1ccccc1 | -4 | 1 | 74* | 34 | -2 | 23 | 25* | 11 | 26*
COc1ccc(CCn2c(C)cc(C(=O)COC(=O)c3cnc(C)cn3)c2C)cc1 | -4 | -1 | 7 | 6 | 0 | . | . | . | .
O=C(CN1C(=O)C2C3C=CC(C3)C2C1=O)NCCC1=CCCCC1 (stereo unspecified) | -8 | 0 | 1 | -14 | 1 | . | . | . | .
Cn1c(=O)c(C(=O)COc2ccc(C#N)cc2)c(N)n(Cc2ccccc2)c1=O | -38 | 28* | 119* | 50* | 32* | 100* | 52* | 49* | 27*
